Screens as filed in PubChem.
MrgX1 ag – agonists of human MrgX1 receptor, primary screen, HEK293 cells, Fluo-4 calcium flux; Mas-related G-protein coupled receptor member X1 (Homo sapiens), Q96LB2; Fluo-4 calcium fluorescence, agonist mode; stronger effect = higher value; B-score at 10 µM; 0.44% of 310,000 active; AID 588627, 2011;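 active = calcium response B-score plate-corrected fluorescence ratio at least 3 library SD, with starting fluorescence B-score inside 5 SD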
Target sequence (Q96LB2 whole entry, looked up): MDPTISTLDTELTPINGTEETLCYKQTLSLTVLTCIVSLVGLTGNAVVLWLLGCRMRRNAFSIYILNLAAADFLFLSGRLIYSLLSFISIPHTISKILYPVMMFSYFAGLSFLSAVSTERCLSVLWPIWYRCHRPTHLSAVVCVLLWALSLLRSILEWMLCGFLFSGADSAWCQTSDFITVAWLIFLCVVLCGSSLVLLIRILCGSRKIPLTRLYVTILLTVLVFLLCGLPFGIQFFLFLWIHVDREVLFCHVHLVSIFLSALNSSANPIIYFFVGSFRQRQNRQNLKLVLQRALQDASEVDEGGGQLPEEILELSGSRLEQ
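Material: MrgX1-expressing HEK293 cells / Dosing: compound as first of three additions / Incubation: overnight seeding, then 1 h dark dye loading / Signal: Fluo-4 NW calcium fluorescence / Evaluation: B-scored fluorescence response ratio / Benchmarks: positive and negative control wells on each plate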
MrgX1 PAM – positive allosteric modulators of MrgX1, primary screen, HEK293 cells, Fluo-4 calcium flux. Mas-related G-protein coupled receptor member X1 (Homo sapiens), Q96LB2. B-score at 10 µM. AID 588675, 2011. 0.63% of 310,000 active. FDSS; stronger effect = higher value;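 active = plate-corrected calcium response at least 3 library SD above typical, normal starting fluorescence, not activating the receptor alone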;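 note: compound read alongside a low EC10 to EC30 dose of BAM8-22 agonist; peak minus trough fluorescence over baseline measured at the second addition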
RGS4 inh – RGS4 inhibitors, primary screen, cell-based, HEK293 M3R inducible RGS4, calcium flux | Regulator of G-protein signaling 4 (Homo sapiens), P49798 | Fluo-4 calcium flux; stronger effect = higher value; triggered by carbachol at its EC20 | B-score at 10 µM | 0.45% of 310,000 active | AID 463165, 2010;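 active = B-score, a plate-corrected calcium signal, over three deviations above library mean, with baseline fluorescence within five deviations of library mean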;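 note: RGS4 expression induced by doxycycline in cells with stable M3 receptor; B-score is computed from the integrated fluorescence ratio over baseline after carbachol; higher B-score means a larger calcium signal and so more RGS4 inhibition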
Target sequence (P49798 whole entry, looked up): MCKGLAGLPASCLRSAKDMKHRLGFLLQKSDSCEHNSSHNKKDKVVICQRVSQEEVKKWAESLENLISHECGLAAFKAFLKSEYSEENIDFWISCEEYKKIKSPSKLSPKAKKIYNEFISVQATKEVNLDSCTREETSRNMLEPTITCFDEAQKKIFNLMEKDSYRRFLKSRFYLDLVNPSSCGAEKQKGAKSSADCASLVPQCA
RGS4 pot – RGS4 potentiators or activators, primary screen, cell-based, HEK293 M3R inducible RGS4, calcium flux. carbachol calcium flux Fluo4; stronger effect = lower value. B-score at 10 µM. 0.92% of 310,000 active;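 active = B-score of the integrated calcium signal more than 4 SD below the library mean, with starting fluorescence not abnormally high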;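 note: negative B-score means reduced calcium response which marks RGS4 activation or potentiation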
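Assay system: Inducible-RGS4 HEK293 cells carrying M3 receptor | Schedule: Compound preincubation 20 min at room temperature before agonist | Signal: Kinetic calcium fluorescence imaging with Fluo4-AM dye, 2 µM | Read-out basis: B score from integrated fluorescence ratio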
MrgX1 antag – antagonists of human MrgX1 receptor, primary screen, HEK293 cells, Fluo-4 calcium flux. 1.3% of 310,000 active. B-score at 10 µM. Mas-related G-protein coupled receptor member X1 (Homo sapiens), Q96LB2. AID 588676, 2011. BAM8-22 antagonism; stronger effect = lower value;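 active = calcium-response B-score plate-corrected more than 3 library SD below zero, starting fluorescence within 5 deviations, no agonist response on first addition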;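 note: peak minus trough fluorescence over baseline after final BAM8-22 challenge near maximal dose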
MrgX1 ant reconf – MrgX1 receptor antagonists, duplicate retest, confirmation, HEK293 cells, Fluo-4 calcium flux. 19% of 2,300 active. BAM8-22 calcium flux; stronger effect = lower value. shares compounds with MrgX1 antag. remaining BAM8-22 calcium response % of control (stronger effect = lower value), % at 10 µM;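 active = remaining agonist calcium response no higher than 100% minus 3 SD of agonist-only control wells, with starting fluorescence near control levels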;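 note: agonist BAM8-22 given at a near maximal EC90 to ECmax level; peak minus minimum fluorescence divided by baseline after agonist addition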
HEK293 Ca flux – nonspecific calcium signal in parental HEK293, confirmation, counter-screen for MrgX1 antagonist project, parental HEK293 cells, Fluo-4 calcium flux; shares compounds with MrgX1 antag; Fluo-4 calcium fluorescence, FDSS; fluorescence ratio F(max-min)/F0 at 10 µM; 2% of 4,000 active; AID 624111, 2012;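 active = duplicate-averaged calcium fluorescence ratio at least three times the standard deviation of buffer wells, a nonspecific response in parental cells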
HEK293 Ca counter – calcium response in parental HEK293 cells, primary screen, counter-screen for MrgX1 allosteric activator project, cell-based, Fluo-4 calcium flux, duplicate. shares compounds with MrgX1 antag. Fluo-4 fluorescence ratio; stronger effect = higher value. fluorescence ratio F(max-min)/F0 at 10 µM. 0.4% of 4,000 active. AID 624114, 2012;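 active = calcium fluorescence ratio, averaged over duplicates, at least 3 SD of the buffer-well ratio, meaning a nonspecific response in receptor-free cells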;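 note: untransfected parental HEK293 lacking MrgX1 used as counterscreen for MrgX1 allosteric activators; fluorescence change taken during the second addition on a kinetic imager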
HEK293 Ca cntr2 – calcium response in parental HEK293 cells, primary screen, counter-screen for MrgX1 agonist project, cell-based, Fluo-4 calcium flux, duplicate, agonist mode | shares compounds with MrgX1 antag | Fluo-4 calcium fluorescence (FDSS); stronger effect = higher value | fluorescence ratio F(max-min)/F0 at 10 µM | 8.7% of 4,000 active | AID 624115, 2012;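 active = calcium fluorescence ratio at least three times the spread of buffer wells, meaning a non-specific response in parental cells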
An asterisk follows results filed as active. Sampled rows, rich in hits. Any-hit rate of the full collection: about 3.5%.

COc1ccc([N+](=O)[O-])cc1NC(=O)CSc1nccc(C)n1 was read as MrgX1 ag inactive, MrgX1 PAM inactive, RGS4 inh inactive, RGS4 pot inactive and MrgX1 antag inactive.
Screening CC1=C(C(=O)Nc2ccccn2)C(c2cn(C)nc2C)C2=C(CCCC2=O)N1 (stereo unspecified) returned MrgX1 ag inactive, MrgX1 PAM inactive, RGS4 inh inactive, RGS4 pot inactive, MrgX1 antag -4.9*, MrgX1 ant reconf inactive, HEK293 Ca flux inactive, HEK293 Ca counter inactive and HEK293 Ca cntr2 inactive.
Screening CC(=O)N[C@@H](CC(=O)N[C@H](CCC(=O)O)C(=O)O)C(=O)O returned MrgX1 ag inactive, MrgX1 PAM inactive and MrgX1 antag inactive.
Screening C=CCNC(=O)COC(=O)c1ccc(C)c(NC(=O)c2ccco2)c1 returned MrgX1 ag inactive, MrgX1 PAM inactive, RGS4 inh inactive, RGS4 pot inactive, MrgX1 antag -7.6*, MrgX1 ant reconf inactive, HEK293 Ca flux inactive, HEK293 Ca counter inactive and HEK293 Ca cntr2 inactive.
`CC1Cc2ccccc2N1C(=O)c1ccc(N2CCCCC2)c([N+](=O)[O-])c1` (stereo unspecified) gave MrgX1 ag inactive, MrgX1 PAM inactive, RGS4 inh inactive, RGS4 pot inactive, MrgX1 antag -11*, MrgX1 ant reconf inactive, HEK293 Ca flux inactive, HEK293 Ca counter inactive and HEK293 Ca cntr2 inactive.
Screening COc1ccccc1N1CCN(C2CC(=O)N(c3cccc(Cl)c3)C2=O)CC1 (stereo unspecified) returned MrgX1 ag inactive, MrgX1 PAM inactive, RGS4 inh inactive, RGS4 pot inactive and MrgX1 antag inactive.
`Cc1ccc(C)n1CCN1CCN(S(=O)(=O)c2ccc(F)cc2F)CC1` gave MrgX1 ag inactive, MrgX1 PAM inactive, RGS4 inh inactive, RGS4 pot inactive and MrgX1 antag inactive.
`O=C(CSC1=NCCS1)N1CCN(c2ccc(Cl)cc2)CC1` gave MrgX1 ag inactive, MrgX1 PAM inactive, RGS4 inh inactive, RGS4 pot inactive, MrgX1 antag -6.3*, MrgX1 ant reconf inactive, HEK293 Ca flux inactive, HEK293 Ca counter inactive and HEK293 Ca cntr2 inactive.
`Cc1sc(NC(=O)c2sc3nc4c(C)cccc4cc3c2N)c(C#N)c1C` gave MrgX1 ag inactive, MrgX1 PAM inactive, RGS4 inh inactive, RGS4 pot inactive, MrgX1 antag -6.2*, MrgX1 ant reconf 60%*, HEK293 Ca flux inactive, HEK293 Ca counter inactive and HEK293 Ca cntr2 inactive.
Screening CC(C)(C)CC(=O)Nc1cc2c3c(c1)CCC(=O)N3CCC2 returned MrgX1 ag inactive, MrgX1 PAM inactive, RGS4 inh inactive, RGS4 pot inactive, MrgX1 antag -4.9*, MrgX1 ant reconf inactive, HEK293 Ca flux inactive, HEK293 Ca counter inactive and HEK293 Ca cntr2 inactive.
